Assay results from ChEMBL document CHEMBL4706565, “Anti-glioma effects of 2-aminothiophene-3-carboxamide derivatives, ANO1 channel blockers” (Eur J Med Chem, 2020).
Active and inactive are the calls of the source. The rule behind the calls is not given here.

What was measured:
[1] = biological target: T1, Anoctamin-1 (Homo sapiens) (UniProt Q5XXA6); test: Inhibition of human ANO1 channel expressed in HEK293 cells at 10 uM incubated for 10 mins by FLIPR assay relative to control; assay type: cell-based
T1 sequence (whole entry): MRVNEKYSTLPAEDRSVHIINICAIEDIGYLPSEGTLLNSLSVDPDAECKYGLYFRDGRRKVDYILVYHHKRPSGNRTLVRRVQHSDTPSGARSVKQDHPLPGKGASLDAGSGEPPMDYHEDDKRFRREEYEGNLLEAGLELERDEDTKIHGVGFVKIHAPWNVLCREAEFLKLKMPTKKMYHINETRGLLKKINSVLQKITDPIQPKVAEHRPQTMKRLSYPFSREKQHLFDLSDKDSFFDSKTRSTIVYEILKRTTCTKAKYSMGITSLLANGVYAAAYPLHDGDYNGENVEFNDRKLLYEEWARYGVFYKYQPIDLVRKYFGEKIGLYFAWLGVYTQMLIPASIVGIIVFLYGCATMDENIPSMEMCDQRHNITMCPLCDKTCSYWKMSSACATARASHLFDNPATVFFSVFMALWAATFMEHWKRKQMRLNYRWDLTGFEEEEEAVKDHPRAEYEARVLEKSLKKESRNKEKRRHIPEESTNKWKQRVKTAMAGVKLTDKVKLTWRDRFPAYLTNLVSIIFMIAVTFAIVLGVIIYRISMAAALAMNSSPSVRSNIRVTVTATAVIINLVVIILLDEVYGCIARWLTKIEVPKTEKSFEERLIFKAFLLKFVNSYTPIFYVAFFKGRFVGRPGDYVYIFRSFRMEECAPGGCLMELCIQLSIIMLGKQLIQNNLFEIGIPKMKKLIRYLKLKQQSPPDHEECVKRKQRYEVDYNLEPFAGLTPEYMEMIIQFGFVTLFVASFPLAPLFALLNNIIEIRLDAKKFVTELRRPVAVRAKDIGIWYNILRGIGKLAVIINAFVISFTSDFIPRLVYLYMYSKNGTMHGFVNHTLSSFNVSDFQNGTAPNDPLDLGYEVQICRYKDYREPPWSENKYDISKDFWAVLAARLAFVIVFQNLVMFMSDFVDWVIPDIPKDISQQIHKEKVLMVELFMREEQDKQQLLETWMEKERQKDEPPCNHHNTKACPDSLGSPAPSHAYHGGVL
Method in brief: (§1)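 HEK293 cells expressing human ANO1, 50,000 cells/well, plated overnight. Loaded with FLIPR Red membrane-potential dye in HEPES-buffered saline (pH 7.4) for 40-60 min at room temperature. Compound added for 10 min at room temperature, final DMSO 0.5%.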

[2] = biological target: T2, Anoctamin-1 (Homo sapiens, UniProt Q5XXA6); test: Inhibition of human ANO1 expressed in FRT cells assessed as inhibition of ATP-induced channel current treated 20 mins prior to ATP challenge and measured by pacth-clamp technique; assay type: cell-based
T2 sequence (Q5XXA6 whole entry): T1 sequence (whole entry)

[3] = tested on: U138-MG; test: Antiproliferative activity against human U138 cells overexpressing ANO1 assessed as reduction in cell viability at 100 uM measured after 72 hrs by Celltiter-glo assay; assay type: functional
Method in brief: (§2)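 5.0×10^3 cells/well seeded, overnight, then compounds added as 1:4 serial dilutions in DMSO; viability read after 72 h with CellTiter-Glo luminescence. GI50 from fitted dose-response curves; triplicate wells, SD from three independent experiments. DMEM for U251 and U138, MEM for U87MG, both with 10% FBS and pen/strep, 37 °C, 5% CO2.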

[4] = tested on: U-251; test: Inhibition of cell invasion in human U251 cells at 10 uM incubated for 48 hrs by Boyden chamber method; assay type: functional
Method in brief: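 Boyden chamber invasion: U251 cells serum-starved 24 h, then 2.5×10^5 cells seeded in 8-μm ECMatrix-coated transwells. Treated with compound at 1 or 10 μM for 48 h at 37 °C. Invasion ratio from relative fluorescence.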

[5] = biological target: T3, Anoctamin-1 (Mus musculus, UniProt Q8BHY3); test: Inhibition of GFP-fused mouse ANO1 channel expressed in HEK293A cells assessed as inhibition of ATP-induced channel current amplitude at membrane potential of +80 mV by patch clamp electrophysiology assay; assay type: cell-based, HEK293-A
T3 sequence (Q8BHY3 whole entry): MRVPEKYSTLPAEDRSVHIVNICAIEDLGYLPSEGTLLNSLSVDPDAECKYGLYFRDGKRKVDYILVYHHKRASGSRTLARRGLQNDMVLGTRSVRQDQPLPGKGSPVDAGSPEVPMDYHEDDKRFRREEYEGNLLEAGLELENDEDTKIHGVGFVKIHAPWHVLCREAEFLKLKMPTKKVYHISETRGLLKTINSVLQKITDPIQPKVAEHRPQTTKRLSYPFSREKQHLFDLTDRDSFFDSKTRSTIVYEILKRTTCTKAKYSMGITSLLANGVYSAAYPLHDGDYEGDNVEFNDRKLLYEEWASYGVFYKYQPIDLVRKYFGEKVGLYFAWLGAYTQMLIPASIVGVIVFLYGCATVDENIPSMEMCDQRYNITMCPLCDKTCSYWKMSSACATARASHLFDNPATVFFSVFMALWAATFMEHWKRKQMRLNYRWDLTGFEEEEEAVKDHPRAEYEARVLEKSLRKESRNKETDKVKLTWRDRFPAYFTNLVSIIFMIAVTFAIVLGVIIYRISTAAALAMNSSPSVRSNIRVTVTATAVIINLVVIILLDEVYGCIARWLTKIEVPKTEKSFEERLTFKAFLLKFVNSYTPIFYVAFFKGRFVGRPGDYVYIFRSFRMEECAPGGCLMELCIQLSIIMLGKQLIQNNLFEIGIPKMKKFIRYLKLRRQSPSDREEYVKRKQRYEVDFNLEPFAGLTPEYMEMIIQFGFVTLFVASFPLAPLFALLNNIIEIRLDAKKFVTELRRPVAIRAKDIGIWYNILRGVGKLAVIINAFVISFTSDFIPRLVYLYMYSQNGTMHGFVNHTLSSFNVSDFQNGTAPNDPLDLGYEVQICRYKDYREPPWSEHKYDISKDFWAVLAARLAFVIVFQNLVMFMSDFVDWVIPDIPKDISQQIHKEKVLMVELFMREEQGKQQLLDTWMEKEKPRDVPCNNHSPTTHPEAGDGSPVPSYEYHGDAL
Method in brief: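 Whole-cell recording at room temperature in HEK293A cells transfected with GFP-mANO1, GFP-mANO2 or GFP-mTTYH1. 1 s ramps from +80 to -80 mV, holding potential -10 mV. For ANO1/ANO2: pipette CsCl 146 mM with Ca-EGTA-NMDG, pH 7.3; bath NaCl-based, pH 7.3. For TTYH1: Tris-aspartate pipette (pH 7.2) and Tris-HCl bath (pH 7.4), with […] and BaCl2 added to block K+ channels, and hypotonic (220 mOsm/kg) bath. Washout recordings assessed reversibility.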

[6] = tested on: U-251; test: Inhibition of cell migration in human U251 cells at 10 uM incubated for 18 hrs by wound healing assay; assay type: functional
Method in brief: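 U251 monolayer, 2.0×10^5 cells/well, plated overnight, then scratched and washed with PBS. Wound area imaged before and after incubation; migration ratio taken from migrated area. One-way ANOVA.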

[7] = tested on: U-251; test: Antiproliferative activity against human U251 cells overexpressing ANO1 assessed as reduction in cell viability measured after 72 hrs by Celltiter-glo assay; assay type: functional; method in brief: as §2
[8] = tested on: U-251; test: Inhibition of colony formation in human U251 cells at 10 uM incubated for 14 days by crystal violet dye based assay; assay type: functional; settings: time 14.0 day
Method in brief: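 Colonies stained 24 h with crystal violet in methanol/formaldehyde/PBS, washed, extracted with 10% acetic acid and read at A570 nm. Compared against DMSO control.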

[9] = tested on: U-87 MG; test: Antiproliferative activity against human U87MG cells overexpressing ANO1 assessed as reduction in cell viability at 100 uM measured after 72 hrs by Celltiter-glo assay; assay type: functional, U-87MG ATCC; method in brief: as §2
[10] = Antiproliferative activity against mouse primary astrocytes assessed as reduction in cell viability at 100 uM measured after 72 hrs by Celltiter-Glo luminescent assay; assay type: cell-based, Astrocyte
Method in brief: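 Primary astrocytes isolated from adult mouse brain by a previously reported method. 5.0×10^3 cells/well, compound as 1:4 serial DMSO dilutions, CellTiter-Glo viability at 72 h.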

[11] = biological target: T2, Anoctamin-1; test: Inhibition of human ANO1 channel expressed in HEK293 cells incubated for 10 mins by FLIPR assay; assay type: cell-based; method in brief: as §1
[12] = tested on: U-251; test: Inhibition of anchorage-independent colony formation in human U251 cells at 100 uM incubated for 14 days by crystal violet staining based soft agar colony formation assay; assay type: functional; settings: time 14.0 day
Method in brief: (§3)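 Soft agar assay: 2.0×10^3 U251 cells in complete medium with 0.3% agar over a 0.6% bottom agar layer. Treated with compounds at 1-100 μM for 14 days, 37 °C, 5% CO2. Colonies stained with crystal violet for 24 h, whole wells photographed and colonies counted against DMSO control; n = 3.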

[13] = tested on: U-251; test: Inhibition of anchorage-independent colony formation in human U251 cells at 10 uM incubated for 14 days by crystal violet staining based soft agar colony formation assay; assay type: functional, cell-based; settings: time 14.0 day; method in brief: as §3

For CCc1c(C)nc(SCC(=O)Nc2ncc(-c3ccc(OC)cc3)s2)nc1O, the inhibition [1] was 63.9%, the IC50 [2] was 1100 nM and the inhibition at 100 µM [3] was under 50%. The inhibition at 10 µM [4] was 19.2%, the IC50 [5] was 2740 nM and the inhibition at 10 µM [6] was 26.5%. For the same compound, the GI50 [7] was 79300 nM, the inhibition [8] was “inactive” and the inhibition at 100 µM [9] was under 50%. For the same compound, the inhibition at 72 h, 100 µM [10] was under 50%, the IC50 [11] was 2600 nM and the inhibition [12] was “inactive”. For the same compound, the inhibition [13] was “inactive”.
